# Measured values as given in ChEMBL document CHEMBL4219162, “Adamantane amine-linked chloroquinoline derivatives as chloroquine resistance modulating agents in Plasmodium falciparum” (Bioorg Med Chem Lett, 2018).
# Assays:
# [1] = Aqueous stability of the compound in pH 4.5 HEPES-buffer at 1 mg/ml at 37 degC after 72 hrs by UV spectroscopic method; type: physicochemical; details: pH 4.5, 72 h
# Outline: (§1)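 Test compound at 1 mg/ml in aqueous HEPES-containing buffer, held at 37 °C for 72 h to check for degradation. pH 7.4 matches the pLDH antimalarial assay medium. pH 4.5 approximates the parasite's acidic digestive vacuole. Conditions mirror the pLDH assay procedure.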
# CHO = assay: Cytotoxicity against CHO cells by MTT assay; type: cell-based; details: Cricetulus griseus
# Outline: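 Chinese hamster ovary cell growth and survival read by viable-cell reduction of yellow MTT to purple-blue formazan. IC50 derived. Emetine served as the cytotoxic reference drug.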
# [2] = Aqueous stability of the compound in pH 7.4 HEPES-buffer at 1 mg/ml at 37 degC after 72 hrs by UV spectroscopic method; type: physicochemical; details: pH 7.4, 72 h; outline: as §1
# [3] = Selectivity index, ratio of IC50 for CHO cells to IC50 for chloroquine-resistant Plasmodium falciparum K1 infected in normal type A human erythrocytes; type: toxicity, cell-based; details: Chinese hamster; read-out: Ratio IC50
# Outline: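 Selectivity index computed as IC50 in Chinese hamster ovary cells, measured by MTT reduction to formazan, divided by IC50 against K1 from the pLDH assay.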
# [4] = Reversal modification index, ratio of IC50 for chloroquine-resistant Plasmodium falciparum K1 infected in normal type A human erythrocytes to IC50 for chloroquine-sensitive Plasmodium falciparum NF54 infected in normal type A human erythrocytes relative to […]; type: functional
# Outline: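 Reversal modification index taken as the resistance index (IC50 K1/IC50 NF54) of each compound relative to the resistance index of chloroquine.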
# Plasmodium falciparum [5] = assay: Antimalarial activity against chloroquine-resistant Plasmodium falciparum K1 infected in normal type A human erythrocytes incubated for 72 hrs by spectrophotometry based parasite lactate dehydrogenase assay; type: functional, organism-based; details: K1, 72 h
# Outline: (§2)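 Modified parasite lactate dehydrogenase (pLDH) assay run in parallel on CQ-sensitive NF54 and CQ-resistant K1 strains, with chloroquine as positive control. […], 37 °C, and the readout gave IC50.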
# Plasmodium falciparum [6] = assay: Antimalarial activity against chloroquine-sensitive Plasmodium falciparum NF54 infected in normal type A human erythrocytes incubated for 72 hrs by spectrophotometry based parasite lactate dehydrogenase assay; type: functional, organism-based; details: NF54, 72 h; outline: as §2
# [7] = Resistance index, ratio of IC50 for chloroquine-resistant Plasmodium falciparum K1 infected in normal type A human erythrocytes to IC50 for chloroquine-sensitive Plasmodium falciparum NF54 infected in normal type A human erythrocytes; type: functional
# Outline: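 Resistance index computed as IC50 against K1 divided by IC50 against NF54, both from the pLDH assay.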
# Plasmodium falciparum [8] = assay: Potency index, ratio of IC50 for […] to IC50 for test compound for antimalarial activity against chloroquine-resistant Plasmodium falciparum K1 infected in normal type A human erythrocytes incubated for 72 hrs by spectrophotometry based parasite lactate dehydrogenase assay; type: functional
Structure (SMILES),Stability [1],IC50 (CHO) [nM],Stability [2],selectivity ratio [3],Ratio IC50 [4],IC50 (Plasmodium falciparum [5]) [nM],IC50 (Plasmodium falciparum [6]) [nM],Ratio IC50 [7],Ratio IC50 (Plasmodium falciparum [8])
Clc1ccc2c(NCCCN=C3C4CC5CC(C4)CC3C5)ccnc2c1,Unstable,66400,Stable,346,2.4,192,5,,
Clc1ccc2c(NCCCCCCN=C3C4CC5CC(C4)CC3C5)ccnc2c1,,> 103000,,104,2.74,1580,113,14.02,
Clc1ccc2c(NCCCCN=C3C4CC5CC(C4)CC3C5)ccnc2c1,,57100,,73,5.32,784,108,7.23,
OC12CC3CC(CC(C3)N1CCCCCCNc1ccnc3cc(Cl)ccc13)C2,,80800,,285,10.09,284,112,3.81,
OC12CC3CC(CC(C3)N1CCCCNc1ccnc3cc(Cl)ccc13)C2,,37900,,191,6.59,198,33.9,5.84,
Clc1ccc2c(NCCN=C3C4CC5CC(C4)CC3C5)ccnc2c1,,98500,,1050,10.8,93.8,26.3,3.56,3 - 4
OC12C3C4CC5C6C4C1C6C(C53)N2CCNc1ccnc2cc(Cl)ccc12 (centres undefined),,,,131,5.22,72.6,9.84,7.36,
CCN(CC)CCCC(C)Nc1ccnc2cc(Cl)ccc12 (centres undefined) [CHLOROQUINE],,57800,,,,,,,
OC12CC3CC(CC(C3)N1CCCNc1ccnc3cc(Cl)ccc13)C2,,45200,,467,8.86,96.8,22.3,4.34,3 - 4
OC12CC3CC(CC(C3)N1CCNc1ccnc3cc(Cl)ccc13)C2,,> 279000,,> 2820,18.23,98.9,46.9,2.11,3 - 4
CC[C@H]1CN2CCc3cc(OC)c(OC)cc3[C@@H]2C[C@@H]1C[C@H]1NCCc2cc(OC)c(OC)cc21 [EMETINE],,130,,,,,,,
